In PMC10596003 (ACS Chemical Biology, 2023):
Where two headings read alike, the source gives them in different places.

What was measured:
SAMHD1 [1] = molecular target: T1, SAMHD1 (Homo sapiens, UniProt Q9Y3Z3); test: glutaraldehyde protein cross-linking assay of oligomeric state; settings: for D (%), dimer / T (%), tetramer: 500 μM ligand, 600 nM SAMHD1; for effect on oligomeric state: 500 μM analog (dGTPαS 100 μM), 0.6 μM SAMHD1
SAMHD1 A1 site = SAMHD1 A1 site (Homo sapiens, UniProt Q9Y3Z3); test: fluorescence anisotropy competitive binding assay with 5′-FAM-pdGpdGpdG-3′ probe; settings: competition with 5′ FAM-pdGpdGpdG-3′ probe
Sequence of SAMHD1 A1 site (Q9Y3Z3 whole entry): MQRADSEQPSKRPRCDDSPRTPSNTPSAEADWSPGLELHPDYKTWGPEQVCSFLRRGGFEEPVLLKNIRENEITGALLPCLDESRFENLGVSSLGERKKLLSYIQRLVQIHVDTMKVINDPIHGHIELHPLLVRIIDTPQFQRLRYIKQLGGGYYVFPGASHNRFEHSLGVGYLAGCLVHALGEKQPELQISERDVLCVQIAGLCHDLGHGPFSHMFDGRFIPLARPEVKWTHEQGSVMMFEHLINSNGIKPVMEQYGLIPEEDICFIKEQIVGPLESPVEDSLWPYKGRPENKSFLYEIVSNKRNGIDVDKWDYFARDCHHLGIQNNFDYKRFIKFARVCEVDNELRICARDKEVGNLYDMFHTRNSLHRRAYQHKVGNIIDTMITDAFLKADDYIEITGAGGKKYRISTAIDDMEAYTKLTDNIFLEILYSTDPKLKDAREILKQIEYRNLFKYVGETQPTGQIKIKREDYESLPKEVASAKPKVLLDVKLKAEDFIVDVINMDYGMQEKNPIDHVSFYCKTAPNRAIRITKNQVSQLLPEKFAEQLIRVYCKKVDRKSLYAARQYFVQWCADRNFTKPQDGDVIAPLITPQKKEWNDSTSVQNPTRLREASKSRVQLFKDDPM

SAMHD1 [2] = molecular target: T1, SAMHD1; test: malachite green; format: biochemical; settings: for IC50: 50 μM GTP and 50 μM dATP, 11-point dose response; for inhibition at 500 µM: read-out: dNTPase inhibition (%, [I] = 500 μM)
[3] = molecular target: SAMHD1 binding to ssDNA32 (Homo sapiens, UniProt Q9Y3Z3); test: fluorescence anisotropy displacement of 5′-FAM-labeled ssDNA32; settings: read-out: EC50 ssDNA displacement; 1 μM SAMHD1, 0.5 μM ssDNA32
Sequence of SAMHD1 binding to ssDNA32 (Q9Y3Z3 whole entry): as above
Procedure, shortened: (§1)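 SAMHD1 (1 μM) was preincubated with 0.5 μM 5′-FAM-labelled 32mer ssDNA or ssRNA; the two strands have identical base sequences. […] SD from triplicate experiments.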

[4] = molecular target: SAMHD1 binding to ssRNA32 (Homo sapiens, UniProt Q9Y3Z3); test: fluorescence anisotropy displacement of 5′-FAM-labeled ssRNA32; settings: read-out: EC50 ssRNA displacement; 1 μM SAMHD1, 0.5 μM ssRNA32
Sequence of SAMHD1 binding to ssRNA32 (Q9Y3Z3 whole entry): as above
Procedure, shortened: as §1

T1 sequence (Q9Y3Z3 whole entry): as above

| Structure (SMILES) | D (%), dimer (SAMHD1 [1]) [%] | T (%), tetramer (SAMHD1 [1]) [%] | Kd (SAMHD1 A1 site; read-out: binding Kd) [µM] | Kd (SAMHD1 A1 site; binding Kd (μM)) [µM] | other results |
| --- | --- | --- | --- | --- | --- |
| Nc1nc2c(ncn2[C@H]2C[C@H](OP(=O)(O)O[C@H]3C[C@H](n4cnc5c(N)ncnc54)O[C@@H]3CO)[C@@H](CO)O2)c(=O)[nH]1 [5′-dGpdA-5′] | 93 | 0 | 70 ± 13 | – | – |
| Cn1c[n+]([C@@H]2O[C@H](COP(=O)([O-])OP(=O)(O)OP(=O)(O)O)[C@@H](O)[C@H]2O)c2nc(N)[nH]c(=O)c21 [Compound 7-Me-GTP] | – | – | > 1000 | – | – |
| Nc1nc2c(nc(Br)n2[C@H]2C[C@H](O)[C@@H](CO)O2)c(=O)[nH]1 [Compound 8-bromo-dG, 8-bromo-deoxyguanosine] | 62 | 0 | – | > 1000 | – |
| Nc1nc2c([nH]c(=O)n2[C@H]2C[C@H](O)[C@@H](CO)O2)c(=O)[nH]1 [Compound 8-oxo-dG, 8-oxo-deoxyguanosine] | 37 | 0 | – | > 1000 | – |
| O=C(O)c1cccc(-c2cccc(Br)c2)c1 [Compound 1023, 3′-bromobiphenyl-3-carboxylic acid] | 17 | 0 | – | > 500 | IC50 (SAMHD1 [2]; IC50 (μM)): 220 ± 150 µM |
| Nc1nc2c(ncn2[C@@H]2O[C@H](COP(=O)(O)OP(=O)(O)O)[C@@H](O)[C@H]2O)c(=O)[nH]1 [GDP] | 88 | 0 | 210 ± 32 | – | effect on oligomeric state (SAMHD1 [1]): can induce dimerization |
| Nc1nc2c(ncn2[C@@H]2O[C@H](COP(=O)(O)O)[C@@H](O)[C@H]2O)c(=O)[nH]1 [GMP] | 87 | 0 | 110 ± 41 | – | – |
| Nc1nc2c(ncn2[C@@H]2O[C@H](COP(=O)(O)OP(=O)(O)OP(=O)(O)O)[C@@H](O)[C@H]2O)c(=O)[nH]1 [GTP] | – | 30 | 61 ± 11 | – | EC50 [3]: 89 ± 25 µM; effect on oligomeric state (SAMHD1 [1]): induced complete dimerization; EC50 [4]: 170 ± 32 µM |
| Nc1nc2c(ncn2COCCO)c(=O)[nH]1 [acyclovir] | 78 | 0 | – | – | inhibition at 500 µM (SAMHD1 [2]): 68 ± 31% |
| Nc1ncnc2c1ncn2[C@H]1C[C@H](O)[C@@H](COP(=O)(O)O)O1 [dAMP] | 32 | 0 | > 1000 | – | – |
| Nc1nc2c(ncn2[C@H]2C[C@H](O)[C@@H](CO)O2)c(=O)[nH]1 [dG, deoxyguanosine] | 80 | 0 | – | 79 ± 20 | IC50 (SAMHD1 [2]; IC50 (μM)): 130 ± 89 µM; inhibition at 500 µM (SAMHD1 [2]): 65 ± 2.4% |
| Nc1nc2c(ncn2[C@H]2C[C@H](O)[C@@H](COP(=O)(O)OP(=O)(O)O)O2)c(=O)[nH]1 [dGDP] | 39 | 56 | 130 ± 28 | – | effect on oligomeric state (SAMHD1 [1]): induced tetramerization |
| Nc1nc2c(ncn2[C@H]2C[C@H](O)[C@@H](COP(=O)(O)O)O2)c(=O)[nH]1 [dGMP] | 91 | 0 | 140 ± 43 | – | IC50 (SAMHD1 [2]): 110 ± 47 µM |
| Nc1nc2c(ncn2[C@H]2C[C@H](O)[C@@H](COP(O)(=S)OP(=O)(O)OP(=O)(O)O)O2)c(=O)[nH]1 (some centres unmarked) [dGTPαS] | – | – | – | – | effect on oligomeric state (SAMHD1 [1]): induced tetramerization |
| Nc1nc2c(ncn2[C@@H]2O[C@H](CO)[C@@H](O)[C@H]2O)c(=O)[nH]1 [rG, guanosine] | 64 | 0 | – | 500 ± 185 | inhibition at 500 µM (SAMHD1 [2]): 6 ± 8.5% |
